CRFBP-R2 agonist – CRF-BP/CRF-R2 complex agonism. HEK293 CRF-R2/CRF-BP, calcium dye fluorescence (FLIPR); percent of saturating CRF peptide response. activation, % at 13.2 µM. actives 0.46% (n = 350,000). AID 588473;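 active = activation of at least 50%, plus an integration ratio under a set limit after plate pattern correction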;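 also: plate controls were neutral control wells without compound for no effect and CRF at EC100 for full effect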
UCH37 inh – inhibitors of human deubiquitinating enzyme UCH37; Q9Y5K5; purified proteasome/UCH37, Ub-AMC cleavage fluorescence; inhibition, % (test concentration not listed); actives 0.33% (n = 330,000);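 active = mean inhibition over replicate wells above about 20%, limit read from the data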;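 also: 0% = compound-free wells with enzyme and 100% = wells lacking proteasome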
Target sequence (Q9Y5K5 whole entry, looked up): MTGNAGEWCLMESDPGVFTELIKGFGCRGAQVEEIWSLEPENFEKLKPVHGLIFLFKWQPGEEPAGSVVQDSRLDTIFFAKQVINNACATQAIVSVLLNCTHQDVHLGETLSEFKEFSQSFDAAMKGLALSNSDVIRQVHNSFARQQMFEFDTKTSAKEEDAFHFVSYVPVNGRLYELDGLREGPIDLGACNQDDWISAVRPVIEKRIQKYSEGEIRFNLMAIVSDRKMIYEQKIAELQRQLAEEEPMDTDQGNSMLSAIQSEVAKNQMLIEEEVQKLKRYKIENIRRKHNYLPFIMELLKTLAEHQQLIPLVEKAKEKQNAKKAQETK
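Schedule: 30 min plus 25 min, room temperature / Material: human UCH37 within purified proteasomes / Technique: AMC fluorescence intensity at 355/460 nm / Buffer or medium: pH 7.4 Tris-HCl (50 mM) with ovalbumin, ATP-MgCl2, DTT / Controls: wells without proteasome as full block, compound-free enzyme plus substrate as uninhibited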
CRFR2-BP antag – antagonists of CRF-binding protein/CRF-R2 receptor complex. HEK293 CRF-R2/CRF-BP, CRF-induced calcium fluorescence. AID 588475. actives 0.59% (n = 350,000). inhibition, % at 11.8 µM;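 active = inhibition of the ligand-induced calcium signal above about 50% at the single tested concentration, limit read from the data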
H9c2 protect – protects H9c2 cardiomyocytes from peroxide injury | actives 0.63% (n = 360,000) | protection from H2O2 cell death, % at 20 µM | H2O2 injury protection, ATPLite, 2 h;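 active = compounds giving at least 50% protection of heart cells from peroxide-induced death in the single-dose screen, raw or plate-pattern-corrected value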;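 also: 0% = DMSO wells with peroxide and 100% = DMSO wells without peroxide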
hiPSC survival – hiPSC single-cell survival enhancement; survival enhancement, % at 20 µM; actives 0.044% (n = 360,000); ATPlite luminescence; 100% = ROCK inhibitor wells, 0% = DMSO; in the data active = survival enhancement above about 18%;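 also: cells exposed to compounds for 16 hours before the ATP read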
MIN6 prolif – inducers of beta-cell replication in MIN6 cells; actives 0.29% (n = 330,000); MIN6 cells proliferation, ATPlite luminescence, 48 h; cells starved in 0.2% serum; 100% = growth in 10% serum; proliferation, % at 10 µM;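 active = compounds whose signal lies at least 3.5 SD above the mean of all wells on their plate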;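 also: 0% = DMSO-treated cells in low-serum medium and 100% = 10% serum control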
UCH37 confirm – reconfirmed inhibitor of human deubiquitinase UCH37; Proteasome-bound UCH37, Ub-AMC cleavage fluorescence; actives 27% (n = 480); AID 624100; inhibition, % at 20 µM; shares compounds with UCH37 inh;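 active = average inhibition over replicates above about 50%, so the earlier screening hit is confirmed, limit read from the data; inactive = the rest, counted as false positives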;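 also: based on cleavage rate fitted by regression over a 30 min kinetic read; 0% = proteasome plus Ub-AMC and 100% = Ub-AMC without proteasome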
Active calls of the source: *; · = no result given. This is a sample that favours compounds with a hit; in the whole collection about 2.1% have one here.

SMILES | CRFBP-R2 agonist | UCH37 inh | CRFR2-BP antag | H9c2 protect | hiPSC survival | MIN6 prolif | UCH37 confirm
Cc1ccccc1OCC(=O)ON=C(N)Cc1ccc(Cl)cc1 | · | 44* | · | · | · | · | 15
O=C(O)CN1C(=O)/C(=C\c2cc(Br)ccc2OCc2ccc(F)cc2)SC1=S | -3 | 27* | 12 | -2 | 0 | -6 | 69*
COc1ccc(N2CCN(C(=O)CSc3nc4ccccc4c(=O)[nH]3)CC2)cc1 | -1 | 1 | 7 | 48 | 0 | 1 | ·
CN1CCS/C1=C\C=C1/SC(=S)N(CC(=O)O)C1=O | 107* | 39* | -76 | -7 | -1 | · | 38
CCOc1cccc(C=NNC(=S)Nc2ccccc2[N+](=O)[O-])c1O | · | 49* | · | · | · | · | 14
COc1cccc(C(=O)NCCSc2ccc(F)cc2)c1 | 0 | -1 | 2 | -8 | 0 | 2 | ·
Cc1cc(NC(=O)Nc2ccccc2F)ccc1Br | -3 | 38* | -4 | -9 | -4 | -4 | 17
COc1cccc(C=Nn2c(-c3cc(C)[nH]n3)n[nH]c2=S)c1OC | · | 2 | · | · | · | · | ·
Cc1ccc(C(=O)NC2(O)C(=O)c3ccccc3C2=O)cc1C | 1 | 78* | -6 | 8 | 4 | -1 | 61*
COc1ccc(C(=O)Nc2ccccn2)cc1S(=O)(=O)N1CCOCC1 | 0 | 1 | -5 | 0 | 0 | 4 | ·
CC(CC(=O)NCc1ccco1)=NNC(=O)Cc1ccccc1 | · | -4 | · | · | · | · | ·
O=C(N=Nc1c(O)[nH]c2ccc([N+](=O)[O-])cc12)c1ccccc1[N+](=O)[O-] | -1 | 61* | -1 | -3 | 1 | -5 | 14
Cn1cc(/C=C/c2cc[n+](C)cc2)c2cc(F)ccc21 | 41 | 28* | -49 | -14 | 0 | · | 34
CCCCCc1ccc(-c2cn(Cc3ccc(C)cc3)nn2)cc1 | 0 | 35* | 8 | -3 | -1 | -5 | 2
CC(=NNC(=O)c1ccc(CN2CCc3ccccc3C2)cc1)c1ccccc1O | · | -4 | · | · | · | · | ·
CN1CCOCCOc2ccccc2OCCOCC1 | 2 | 4 | -8 | -2 | 0 | -2 | ·
CN(C)c1ccc(/C=C/c2ccc3ccccc3[n+]2C)cc1 | -3 | 25* | -4 | -15 | -2 | 0 | 30
CC(=NNc1nc(N2CCOCC2)nc(N2CCOCC2)n1)c1cccs1 | · | 7 | · | · | · | · | ·
O=C1C(N2CCOCC2)=C(n2nnc3ccccc32)C(=O)c2ccccc21 | 1 | 72* | -2 | -21 | -7 | -4 | 88*
CCCCC(CC)CO (stereo not drawn) | -3 | 4 | 14 | 1 | -1 | -1 | ·
O=c1c2c3nc4ccccc4nc3n(N=Cc3ccncc3)c2ncn1-c1ccccc1 | · | -4 | · | · | · | · | ·
CCn1c(O)c(N=NC(=O)c2ccc(CSc3nncn3C)cc2)c2ccccc21 | -3 | 13 | 16 | 19 | 5 | 1 | ·
COc1ccc(NC2CCCN(C(=O)c3csc(C(C)C)n3)C2)cc1OC (stereo not drawn) | 0 | 1 | 0 | -2 | 0 | 0 | ·
CCCn1c(C)nc2c(c1=O)c1nc3ccccc3nc1n2-c1ccccc1 | -1 | -26 | -7 | 3 | 0 | · | ·
CN(C)/C=C/C1=C([N+](=O)[O-])C(c2cccc([N+](=O)[O-])c2)NC(=O)N1 (stereo not drawn) | -1 | 27* | 18 | -3 | 1 | -3 | 21
Cc1ccc(SC2=C(Sc3ccc(C)cc3)C(=O)c3ccccc3C2=O)cc1 | -1 | 52* | -1 | -19 | 0 | -7 | 29
COC(=O)NN=C/C=C/c1ccc2c(c1)OCO2 | · | 1 | · | · | · | · | ·
CCSC1=C(C#N)C2(CCCC2)C(C#N)=C(N)N1 | -2 | 43* | -10 | 12 | -2 | 2 | 13

Screening results from PubChem.
